The subject of test [1] is HEK293T cells lacking RAD51. Put plainly: Cell viability of RAD51 siRNA-depleted cells. Format: cell-based, human. The settings on record: six-day exposure. The method in brief: (§1)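 HEK293T cells were reverse-transfected with 40 nM siRNA per plate (Dharmafect 1), with GFP siRNA as control, then reseeded after overnight incubation. They were transfected again on day 3. For the RAD51 arm, knockdown was verified by Western blot at 12 h and day 6, with six-day compound exposure. Cells were grown in DMEM/10% FBS; viability was read by resazurin incubation for 2 h, fluorescence at 590 nm.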

For the next test, the system named is ERK1/2. The experiment in a line: Bio-layer interferometry binding kinetics. On the set-up: species or system human. The settings on record: BLI, 25 °C. In a few lines: (§2)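 Kinetics by bio-layer interferometry at 25 °C in 20 mM HEPES pH 7.5, 150 mM NaCl, 0.5 mM TCEP. Biotinylated kinases were captured on streptavidin biosensors. Association and dissociation phases ran 600 s each over several compound concentrations. Controls were protein-coated sensors without compound and uncoated sensors with compound. Data were double-referenced and fitted for binding constants.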
Background: BLI is a label-free optical method that tracks binding on a fibre tip over time.

For the next test, the system named is ERK2 mutants. The experiment in a line: Bio-layer interferometry binding kinetics on ERK2 mutants. On the set-up: species or system human.
The test system of a further test is V-C8 cells. Put plainly: Cell viability of BRCA2-deficient versus BRCA2-complemented cells. Format: cell-based, hamster. The settings on record: three-day exposure. In a few lines: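 They were exposed to test compound for three days over a concentration range, then incubated 2 h in resazurin-containing medium; fluorescence was read at 590 nm.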
The next test concerns HEK293T cells. The experiment in a line: Cell survival of BRCA2 siRNA knock-down cells. Format: cell-based, human. In a few lines:
as §1

The target of test [2] is T1, ERK1 (Homo sapiens, UniProt P27361). The experiment in a line: Isothermal titration calorimetry. Format: binding. The following applies: ITC. For orientation: Isothermal titration calorimetry measures the heat released or taken up as one component is titrated into another.
T1 sequence (P27361 whole entry): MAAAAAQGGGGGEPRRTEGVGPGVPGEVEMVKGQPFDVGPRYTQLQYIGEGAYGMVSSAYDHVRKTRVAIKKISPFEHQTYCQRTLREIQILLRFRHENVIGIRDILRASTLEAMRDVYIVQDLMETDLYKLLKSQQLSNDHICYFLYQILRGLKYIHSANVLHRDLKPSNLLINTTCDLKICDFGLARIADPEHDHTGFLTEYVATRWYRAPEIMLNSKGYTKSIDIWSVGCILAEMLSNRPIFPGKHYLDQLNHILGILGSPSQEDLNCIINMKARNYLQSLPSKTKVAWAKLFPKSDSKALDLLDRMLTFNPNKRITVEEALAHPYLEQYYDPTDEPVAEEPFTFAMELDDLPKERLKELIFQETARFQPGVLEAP
A further test deals with MDA-MB 231 cells. Put plainly: Growth of cells with doxycycline-induced BRCA2 shRNA depletion. Format: cell-based, human. The method in brief:
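MDA-MB-231 cells carrying a doxycycline-inducible BRCA2 shRNA were seeded at 2500 cells/well in DMEM/10% FBS with penicillin/streptomycin and treated with ERK inhibitors over a concentration range. Cell number was read after 2 h in resazurin-containing medium, by fluorescence at 590 nm.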

Test [3] relates to CLK1, CLK2, JNK2, CSNK2A1/A2, DRAK1 and TTK. Put plainly: Bio-layer interferometry binding kinetics on off-targets. Details: species or system human. The following applies: BLI, 25 °C. The method in brief: as §2
Another test has as its target JNK3 (Homo sapiens, UniProt P53779). The experiment in a line: Enzymatic IC50 assay. Format: biochemical.
Test [4] concerns the target Cdc2-like kinase 2 (CLK2) (Homo sapiens, UniProt P49760). The experiment in a line: Enzymatic IC50 assay. Format: biochemical.
The target of another test is CSNK2A2 (Homo sapiens, UniProt P19784). Put plainly: Enzymatic IC50 assay. Format: biochemical.
CSNK2A2, sequence (P19784 whole entry): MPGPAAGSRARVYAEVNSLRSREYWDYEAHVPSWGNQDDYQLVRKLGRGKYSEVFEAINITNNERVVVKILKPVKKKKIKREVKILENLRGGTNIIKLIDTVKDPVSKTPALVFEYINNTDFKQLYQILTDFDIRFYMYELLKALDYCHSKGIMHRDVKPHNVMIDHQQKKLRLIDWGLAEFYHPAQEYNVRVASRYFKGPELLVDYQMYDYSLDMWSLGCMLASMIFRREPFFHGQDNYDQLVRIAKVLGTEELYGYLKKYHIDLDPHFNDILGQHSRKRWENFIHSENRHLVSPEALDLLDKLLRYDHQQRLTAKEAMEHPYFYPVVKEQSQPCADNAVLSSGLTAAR
Test [5] has as its target T1, ERK1. Put plainly: Enzymatic IC50 assay. Format: biochemical.
A further test has as its target ERK2 (Homo sapiens, UniProt P28482). Put plainly: Isothermal titration calorimetry. The settings on record: ITC. Format: binding.
In test [6] the test system is MDA-MB-231 cells (pERK, pRSK1, pETS1). Put plainly: ERK signalling after inhibitor wash-out, Western blotting. Format: cell-based, human. The settings on record: 500 nM for 4 hours. The method in brief:
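MDA-MB-231 cells in DMEM/10% FBS with penicillin/streptomycin were treated with ERK inhibitor for 4 h, washed twice in PBS and released into fresh medium for 0.5, 1 and 2 h. Cells were trypsinised and lysed in SDS loading buffer with sonication. Equal protein was immunoblotted for pERK, pRSK and pETS1, with total ERK1/2, GAPDH or α-tubulin as loading controls. Band intensities were normalised to DMSO-treated cells.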
In general terms: In western blotting, separated proteins are transferred to a membrane and probed.

Each structure is given as a SMILES string. Entries after “also recorded” stand apart in the source; their conditions may differ.

Cdc2-like kinase 2 (CLK2), sequence (P49760 whole entry): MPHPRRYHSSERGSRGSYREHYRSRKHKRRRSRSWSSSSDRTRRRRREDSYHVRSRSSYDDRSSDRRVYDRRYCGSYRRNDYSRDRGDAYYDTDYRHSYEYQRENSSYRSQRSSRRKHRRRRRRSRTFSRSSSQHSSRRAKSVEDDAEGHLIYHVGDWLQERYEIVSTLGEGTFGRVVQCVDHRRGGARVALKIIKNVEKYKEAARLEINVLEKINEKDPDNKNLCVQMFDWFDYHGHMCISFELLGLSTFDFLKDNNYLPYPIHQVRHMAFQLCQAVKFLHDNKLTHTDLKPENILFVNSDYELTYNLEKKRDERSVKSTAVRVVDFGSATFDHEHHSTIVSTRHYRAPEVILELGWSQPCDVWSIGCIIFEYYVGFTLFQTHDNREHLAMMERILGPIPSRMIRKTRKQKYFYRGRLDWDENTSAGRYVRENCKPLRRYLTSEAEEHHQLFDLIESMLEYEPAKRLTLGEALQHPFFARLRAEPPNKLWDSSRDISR
ERK2, sequence (P28482 whole entry): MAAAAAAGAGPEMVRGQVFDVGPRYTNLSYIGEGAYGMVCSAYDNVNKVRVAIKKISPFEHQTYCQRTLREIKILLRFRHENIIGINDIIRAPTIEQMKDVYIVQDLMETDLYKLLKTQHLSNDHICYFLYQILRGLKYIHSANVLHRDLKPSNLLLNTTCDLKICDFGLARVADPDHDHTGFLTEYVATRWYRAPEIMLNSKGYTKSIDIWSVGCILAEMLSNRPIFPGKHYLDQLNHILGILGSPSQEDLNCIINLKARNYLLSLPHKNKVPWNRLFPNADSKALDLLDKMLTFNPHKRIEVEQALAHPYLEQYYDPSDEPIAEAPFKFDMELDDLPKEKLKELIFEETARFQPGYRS
JNK3, sequence (P53779 whole entry): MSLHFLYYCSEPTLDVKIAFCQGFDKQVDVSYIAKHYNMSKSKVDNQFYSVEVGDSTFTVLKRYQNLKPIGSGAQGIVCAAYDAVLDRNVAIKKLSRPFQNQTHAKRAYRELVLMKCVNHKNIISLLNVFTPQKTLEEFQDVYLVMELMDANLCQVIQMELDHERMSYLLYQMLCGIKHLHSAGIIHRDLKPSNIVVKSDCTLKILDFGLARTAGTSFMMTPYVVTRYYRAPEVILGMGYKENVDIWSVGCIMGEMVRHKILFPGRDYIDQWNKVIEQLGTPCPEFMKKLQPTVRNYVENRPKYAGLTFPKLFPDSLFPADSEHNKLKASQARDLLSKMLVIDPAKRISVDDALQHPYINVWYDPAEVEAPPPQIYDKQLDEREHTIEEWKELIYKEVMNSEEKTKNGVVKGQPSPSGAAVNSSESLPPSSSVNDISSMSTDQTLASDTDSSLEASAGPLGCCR

As for `O=C(c1cc(Cc2n[nH]c(=O)c3ccccc23)ccc1F)N1CCN(C(=O)C2CC2)CC1` [olaparib], the “cell killing of RAD51-depleted relative to control cells” value in [1] is on record as “specific elimination of RAD51-depleted cells”.

For `Nc1ncnc2c1c(I)cn2[C@@H]1O[C@H](CO)[C@@H](O)[C@H]1O` [5-iTU, 5-iodotubercidin], the “binding kinetics (association and dissociation)” value with ERK1/2 is given as “fast kinetic behaviours”.

Take `Cc1cnc(Nc2ccc(F)cc2Cl)nc1-c1c[nH]c(C(=O)N[C@H](CO)c2cccc(Cl)c2)c1` [VTX-11e]: the “binding kinetics (association and dissociation)” value with ERK1/2 was “slow association and dissociation patterns”. Further, the dissociation half-life in the test on ERK1/2 (estimated) is 35 to 46 min. The binding kinetics entry with ERK2 mutants (BLI, double mutants Y36Q/Y64K and Y36Q/Y64D) is listed as “increase inhibitor off-rates further”; in the test on ERK2 mutants (BLI, single mutants Y36Q and Y64K) it was “significantly reduced inhibitor off-rates”. Besides, in test [1], the “cell killing of RAD51-depleted relative to control cells” value was “significant increase in cell killing”. In addition, the “cell survival of BRCA2-deficient compared with BRCA2-complemented cells” value with V-C8 cells is recorded as “Significant differences in cell survival”. Moreover, the “sensitization by BRCA2 knockdown” value in the test with HEK293T cells is recorded as “sensitized”.

For the compound `O=C(Nc1ccc2[nH]nc(-c3ccncc3)c2c1)[C@@H]1CCN(CC(=O)N2CCN(c3ccc(-c4ncccn4)cc3)CC2)C1` [SCH772984], the “binding kinetics (association and dissociation)” value with ERK1/2 was “slow binding kinetics”; in test [3], “fast association and dissociation rates”. Also, the binding enthalpy change entry on ERK1 [2] and on ERK2 was “about −20 kcal/mol” each time. In addition, the binding kinetics entry with ERK2 mutants (listed as SCH771984) is “retained slow association and dissociation kinetics; also recorded: still showed slow binding kinetics”. Further, the “sensitization by BRCA2 knockdown” value in the test with MDA-MB 231 cells and in the test on HEK293T cells was “sensitized” each time. The half-maximal inhibitory concentration (IC50) (usually the concentration needed to halve the response being measured) came out at 632 nM on JNK3, 104 nM in test [4] and 8.3 nM against ERK1 [5]. Also, in the test with V-C8 cells, the “cell survival of BRCA2-deficient compared with BRCA2-complemented cells” value is reported as “significant reduction in cell survival”. The “IC50 in the enzymatic assay” value on CSNK2A2 is “no activity”.

Turning to `Nc1[nH]nc2nnc(-c3c(-c4ccccc4)nn4ccccc34)cc12` [FR180204], the “binding kinetics (association and dissociation)” value with ERK1/2 is “fast kinetic behaviours”. For the same compound, in [6], the pRSK1 inhibition entry was “not see a strong effect”.

The values above are taken from publication PMC4687050 (Nature chemical biology, 2014).
